ChEMBL document CHEMBL3046278, “Design, synthesis and antifungal/insecticidal evaluation of novel cinnamide derivatives” (2011)
In brackets after ≈: the same amount, converted by molar mass.

Columns and labels:
Format in all cases: functional
Rhizoctonia solani = assay: Antifungal activity against Rhizoctonia solani assessed as inhibition of mycelium growth at 50 ug/ml relative to control
Procedure, shortened: (§1)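 Mycelial growth inhibition on mycelial disks, compared with untreated control, using colony diameters: (control − treatment)/(control − disk diameter) × 100. Run twice, four replicates each.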

Cytospora mali = assay: Antifungal activity against Valsa mali assessed as inhibition of mycelium growth at 50 ug/ml relative to control; procedure, shortened: as §1
Botrytis cinerea = assay: Antifungal activity against Botryotinia fuckeliana assessed as inhibition of mycelium growth at 50 ug/ml relative to control; procedure, shortened: as §1
Phytophthora nicotianae = assay: Antifungal activity against Phytophthora parasitica assessed as inhibition of mycelium growth at 50 ug/ml relative to control; procedure, shortened: as §1
Sclerotinia sclerotiorum = assay: Antifungal activity against Sclerotinia sclerotiorum assessed as inhibition of mycelium growth at 50 ug/ml relative to control; procedure, shortened: as §1
[1] = test system: Bursaphelenchus xylophilus; assay: Nematicidal activity against Bursaphelenchus xylophilus assessed as mortality at 200 mg/L after 24 hr relative to control
Procedure, shortened: (§2)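 Compounds dissolved in acetone and diluted with distilled water to a 200 mg L-1 working solution. Distilled water served as blank, triplicate. Mortality counted at 24, 48 and 72 h, then corrected against the negative control with Abbott's formula.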

[2] = test system: Bursaphelenchus xylophilus; assay: Nematicidal activity against Bursaphelenchus xylophilus assessed as mortality at 200 mg/L after 72 hr relative to control; procedure, shortened: as §2
[3] = test system: Bursaphelenchus xylophilus; assay: Nematicidal activity against Bursaphelenchus xylophilus assessed as mortality at 200 mg/L after 48 hr relative to control; procedure, shortened: as §2
[4] = test system: Colletotrichum lindemuthianum; assay: Antifungal activity against Colletotrichum lindemuthianum assessed as inhibition of mycelium growth at 50 ug/ml relative to control; procedure, shortened: as §1
[5] = test system: Bursaphelenchus xylophilus; assay: Nematicidal activity against Bursaphelenchus xylophilus assessed as mortality after 48 hr; conditions: read-out: LD50 (the source's name)
[6] = test system: Bursaphelenchus xylophilus; assay: Nematicidal activity against Bursaphelenchus xylophilus assessed as mortality after 72 hr; conditions: read-out: LD50 (the source's name)
[7] = test system: Bursaphelenchus xylophilus; assay: Nematicidal activity against Bursaphelenchus xylophilus assessed as mortality after 24 hr; conditions: read-out: LD50 (the source's name)

SMILES | inhibition at 50 µg/mL (Rhizoctonia solani) [%] | inhibition at 50 µg/mL (Cytospora mali) [%] | inhibition at 50 µg/mL (Botrytis cinerea) [%] | inhibition at 50 µg/mL (Phytophthora nicotianae) [%] | inhibition at 50 µg/mL (Sclerotinia sclerotiorum) [%] | Activity [1] [%] | Activity [2] [%] | Activity [3] [%] | inhibition at 50 µg/mL [4] [%] | LC50 [5] [µg/mL] | LC50 [6] [µg/mL] | LC50 [7] [µg/mL]
CO/C=C(/C(=O)OC)c1ccccc1Oc1cc(Oc2ccccc2C#N)ncn1 [AZOXYSTROBIN] | 89 | 92 | 80 | 37.9 | 100 | – | – | – | – | – | – | –
Cc1ccc(/C(=C/C(=O)NCCc2ccc(O)cc2)c2ccnc(Cl)c2)cc1 | 72.9 | 29 | 33 | -18.5 | 29 | 7.56 | 14.2 | 12.65 | 16.4 | – | – | –
Cc1ccc(/C(=C/C(=O)NCCc2ccc(O)cc2)c2ccncc2)cc1C | 16.1 | -2.3 | 64 | 14.5 | 27 | 11.86 | 32.22 | 22.6 | 38.8 | – | – | –
Cc1ccc(/C(=C/C(=O)NCCc2ccccc2)c2ccnc(Cl)c2)cc1 | 93.9 | 48 | 44 | 24.4 | 37 | 15.8 | 35.35 | 28.13 | 59.7 | – | – | –
Cc1ccc(/C(=C/C(=O)NCCc2ccc(O)cc2)c2ccncc2)cc1 | 10.3 | -2.3 | 47 | -17.7 | 5.3 | 8.27 | 19.29 | 16.7 | 28.4 | – | – | –
N#Cc1c(Cl)c(Cl)c(Cl)c(C#N)c1Cl [CHLOROTHALONIL] | 75.5 | 88 | 95 | 63.7 | 70 | – | – | – | – | – | – | –
COC(=O)Nc1nc2ccccc2[nH]1 [CARBENDAZIM] | 100 | 100 | 38 | 14.5 | 100 | – | – | – | 82.1 | – | – | –
CC(C)(C)c1ccc(/C(=C/C(=O)N2CCOCC2)c2ccnc(Cl)c2)cc1 [PYRIMORPH] | 97.2 | – | – | – | 79 | – | – | – | – | – | – | –
CC(C)(C)c1ccc(/C(=C/C(=O)NCCc2ccc(O)cc2)c2ccnc(Cl)c2)cc1 | 9.03 | -7.8 | 50 | -13.7 | 29 | 21.17 | 31.44 | 27.76 | 39.5 | – | – | –
CCc1ccc(/C(=C/C(=O)NCCc2ccccc2)c2ccnc(Cl)c2)cc1 | 22.4 | 20 | 50 | 26.8 | 44 | 17.95 | 67.87 | 26.29 | 34.3 | 174 (≈ 445 µM) | 114 (≈ 291 µM) | 301 (≈ 769 µM)
COc1ccc(CCNC(=O)/C=C(/c2ccc(C(C)(C)C)cc2)c2ccnc(Cl)c2)cc1OC | 14.8 | 18 | 48 | -8.06 | 53 | 4.33 | 45.15 | 38.82 | 22.4 | – | – | –
Cc1ccc(/C(=C/C(=O)NCCc2ccc(O)cc2)c2ccnc(Cl)c2)cc1C | 91 | -6.3 | 54 | -18.5 | 44 | 3.97 | 23.99 | 14.86 | 35.8 | – | – | –
Cc1ccc(/C(=C/C(=O)NCCc2ccccc2)c2ccncc2)cc1C | 3.87 | 18 | 15 | -9.68 | 2.7 | 28.7 | 49.07 | 47.67 | 17.2 | – | – | –
CCc1ccc(/C(=C/C(=O)NCCc2ccccc2)c2ccncc2)cc1 | 9.68 | 30 | 48 | 5.65 | 45 | 7.56 | 8.71 | 8.23 | 37.3 | – | – | –
COc1ccc(CCNC(=O)/C=C(\c2ccnc(Cl)c2)c2ccc(C)cc2C)cc1OC | 35.5 | 29 | 40 | 22.6 | 68 | 19.02 | 38.09 | 34.02 | 42.5 | – | – | –
CCc1ccc(/C(=C/C(=O)NCCc2ccc(O)cc2)c2ccnc(Cl)c2)cc1 | 67.7 | 24 | 37 | 28.2 | 17 | 14.73 | 43.97 | 33.6 | 24.6 | – | – | –
CN(/C=C\c1ccccc1)C(=O)/C=C/c1ccccc1 [LANSIUMAMIDE B] | – | – | – | – | – | 100 | 100 | 100 | – | 6.36 (≈ 24.2 µM) | 5.38 (≈ 20.4 µM) | 8.38 (≈ 31.8 µM)
COc1ccc(CCNC(=O)/C=C(\c2ccnc(Cl)c2)c2ccc(C)c(C)c2)cc1OC | 23.8 | 36 | 33 | 14.2 | 28 | 8.63 | 21.64 | 17.81 | 23.9 | – | – | –
Cc1ccc(/C(=C/C(=O)NCCc2ccc(O)cc2)c2ccnc(Cl)c2)c(C)c1 | 13.6 | 26 | 38 | -25 | 27 | 12.22 | 54.16 | 44.71 | 21.6 | – | – | –
Cc1ccc(/C(=C/C(=O)NCCc2ccccc2)c2ccncc2)cc1 | 15.5 | 36 | 43 | -17.7 | 16 | 9.34 | 18.11 | 14.86 | 32.8 | – | – | –
COc1ccc(/C(=C/C(=O)NCCc2ccccc2)c2ccnc(Cl)c2)cc1 | 13.6 | -6.3 | 55 | -2.42 | 42 | 13.65 | 42.01 | 38.82 | 43.3 | – | – | –
Cc1ccc(/C(=C/C(=O)NCCc2ccccc2)c2ccnc(Cl)c2)c(C)c1 | 4.52 | 31 | 43 | 11.3 | 24 | 22.97 | 27.91 | 24.44 | 47 | – | – | –
COc1ccc(CCNC(=O)/C=C(\c2ccncc2)c2ccc(C)c(C)c2)cc1OC | 5.81 | 68 | 52 | -14.5 | 11 | 13.65 | 19.29 | 16.33 | 28.4 | – | – | –
COc1ccc(CCNC(=O)/C=C(/c2ccc(C)cc2)c2ccnc(Cl)c2)cc1OC | 82.6 | 42 | 59 | 0 | 42 | 13.29 | 43.97 | 38.45 | 55.2 | 178 (≈ 409 µM) | 126 (≈ 289 µM) | 305 (≈ 699 µM)
Cc1ccc(/C(=C/C(=O)NCCc2ccccc2)c2ccnc(Cl)c2)cc1C | 76.8 | 52 | 67 | 1.61 | 72 | 14.73 | 45.15 | 21.49 | 56 | 315 (≈ 805 µM) | 252 (≈ 646 µM) | 430 (≈ 1100 µM)
